Screens: PubChem BioAssay, Johns Hopkins Ion Channel Center
Sampled rows, rich in hits. Any-hit rate of the full collection: about 3.1%.
KCNK9 inh: blocks the human KCNK9 two-pore domain potassium channel. Q9NPC2. HEK293 KCNK9, FluxOR thallium flux fluorescence; stronger effect = lower value. B-score at 10 µM. 310,000 tested, 1.2% active;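 active means ratio B-score over 3 SD below the library mean, with starting fluorescence within 5 SD of its mean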;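 further: negative B-score means less thallium flux so channel inhibition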
KCNK3 block: human KCNK3 channel inhibition, primary screen. O14649. CHO-KCNK3 thallium flux, FluxOR fluorescence; stronger effect = lower value. B-score at 10 µM. 340,000 tested, 0.84% active. AID 602410;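 active means B-score under library mean minus 4 SD, starting fluorescence ratio at most library mean plus 5 SD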;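 further: more negative B-score means stronger inhibition of thallium flux through KCNK3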
KCNQ1 inh: inhibitors of human KCNQ1 potassium channel | 310,000 tested, 1.3% active | CHO-K1 KCNQ1, FluxOR thallium flux fluorescence; stronger effect = higher value | B-score at 10 µM;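 active means compounds whose thallium flux B-score, printed positive for inhibition, exceeds three library SD while starting fluorescence stays within three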;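 further: channel opened by potassium depolarization with thallium stimulus after 20 min compound exposure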
Target sequence (P51787 whole entry, looked up): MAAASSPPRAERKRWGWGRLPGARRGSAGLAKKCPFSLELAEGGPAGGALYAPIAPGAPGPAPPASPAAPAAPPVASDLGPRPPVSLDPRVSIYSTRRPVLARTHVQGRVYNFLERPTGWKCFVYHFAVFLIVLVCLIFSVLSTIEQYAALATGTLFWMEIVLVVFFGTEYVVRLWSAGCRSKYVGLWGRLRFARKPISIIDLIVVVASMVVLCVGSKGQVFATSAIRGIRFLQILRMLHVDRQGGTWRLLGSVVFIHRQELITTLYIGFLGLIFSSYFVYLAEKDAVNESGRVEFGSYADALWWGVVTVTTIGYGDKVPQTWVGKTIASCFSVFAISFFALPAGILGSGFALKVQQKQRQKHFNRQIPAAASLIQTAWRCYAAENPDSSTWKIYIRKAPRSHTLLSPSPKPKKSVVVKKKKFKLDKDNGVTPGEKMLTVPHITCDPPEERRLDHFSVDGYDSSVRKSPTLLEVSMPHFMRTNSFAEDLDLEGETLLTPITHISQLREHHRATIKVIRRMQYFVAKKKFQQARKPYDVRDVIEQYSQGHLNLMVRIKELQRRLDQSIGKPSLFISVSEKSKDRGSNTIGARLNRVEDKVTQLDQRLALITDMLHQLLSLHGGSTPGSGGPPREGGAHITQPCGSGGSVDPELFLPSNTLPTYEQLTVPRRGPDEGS
hERG rescue: shields human hERG channel from block by proarrhythmic agents | activation (rescue from dofetilide block), less the hit threshold, % at 10 µM | CHO-hERG, FluxOR thallium flux, dofetilide IC70 present | 310,000 tested, 0.51% active | Q12809;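 active means activation above the mean of controls blocked by dofetilide plus 5 SD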;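 further: thallium influx through hERG after potassium depolarization seen as dye fluorescence rise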
KCNQ1 act: human KCNQ1 channel potentiation or activation. AID 2648. P51787. CHO-K1 KCNQ1, thallium flux FluxOR fluorescence; stronger effect = higher value. 310,000 tested, 0.35% active. B-score at 10 µM;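 active means fluorescence ratio B-score, a plate-corrected score, at least three library SD, with initial intensity B-score within 5 SD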
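Material: CHO-K1 cells stably expressing KCNQ1. Medium: assay buffer for compound exposure, DMSO matched across wells. Reagent: K+/Tl+ depolarizing stimulus. Compound dosing: single-concentration screen. Times: 37 °C overnight plating, 90-min dark dye load, 20-min compound pretreatment. Technique: FluxOR Tl+ flux fluorescence.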
KCNQ1 inh valid: confirmation of human KCNQ1 potassium channel inhibitors. inhibition, % at 10 µM. 1,600 tested, 93% active. AID 588353. KCNQ1 cell line, FluxOR thallium flux fluorescence. shares compounds with KCNQ1 inh;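 active means primary screen active, with duplicate mean exceeding buffer control mean plus 3 SD of buffer wells, cut at about 28% in these data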;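 further: 0% = buffer control ratio and 100% = XE991 inhibitor control ratio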
CHO KCNQ1 ctr: counter-screen for KCNQ1 inhibitors: effect in parental CHO cells; fluorescence ratio (Tl flux) at 10 µM; AID 588366; 1,600 tested, 21% active; parental CHO-K1, FluxOR thallium flux fluorescence ratio; stronger effect = lower value; zero means no signal rise above baseline; shares compounds with KCNQ1 inh;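 active means mean of duplicate thallium-flux fluorescence ratios in parental host cells more than 5 SD below the buffer control mean, cut at about 0.38 in these data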;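 further: ratio is peak minus minimum fluorescence divided by baseline fluorescence; actives read low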
KCNQ1 ephys val: blocks human KCNQ1 current in automated patch clamp. AID 624120. shares compounds with KCNQ1 inh. calls only at 10 µM. KCNQ1-CHO cells. 490 tested, 20% active;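 active means KCNQ1 current drop exceeding 3 SD of negative control wells, seen in both duplicate runs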;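 further: steady state current during a 2 s step from -80 to +40 mV; negative values mean current inhibition and positive values mean potentiation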
KCNQ2 inh: KCNQ1 inhibitor that also blocks rat KCNQ2 channel; AID 651746; KCNQ2 cells, FluxOR thallium flux fluorescence; 1,600 tested, 71% active; shares compounds with KCNQ1 inh; inhibition, % at 10 µM;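 active means mean percent inhibition of the KCNQ2 thallium signal more than 5 SD above the buffer-only control wells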;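 further: KCNQ2 expressed in CHO cells; 0% = buffer control wells and 100% = XE-991 inhibitor control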
KCNQ1-KCNE1 inh: selectivity of KCNQ1 inhibitors: inhibition of human KCNQ1/KCNE1 channel. KCNQ1/KCNE1 cells, FluxOR thallium flux fluorescence. inhibition, % at 10 µM. shares compounds with KCNQ1 inh. 1,600 tested, 77% active;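 active means mean percent inhibition of duplicate wells above the buffer-only control mean plus 3 SD of those controls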;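 further: 0% = buffer only wells and 100% = XE-991 inhibitor control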
* hit, by the source's call; i = inactive; x = no result given; + = active, no number.

SMILES	KCNK9 inh	KCNK3 block	KCNQ1 inh	hERG rescue	KCNQ1 act	KCNQ1 inh valid	CHO KCNQ1 ctr	KCNQ2 inh	KCNQ1-KCNE1 inh	others
Cc1ccc(C)c(CN2CCC(CNC(=O)Nc3ccc(F)c(Cl)c3)CC2)c1	i	i	7*	-16.9	i	57.5*	0.435	i	42.0%*
Cc1occc1-c1nnc(SCC(=O)N2CCOCC2)n1CCc1ccccc1	i	i	6*	-3.6	i	36.5*	0.534	i	45.0%*
COC(=O)C12CC3CC(C1)CC(n1cnc(Cl)n1)(C3)C2	i	i	i	-6.3	i	x	x	x	x
Cc1ccc(C)c(S(=O)(=O)NCc2ccc(C(=O)N3CCC(Cc4ccccc4)CC3)cc2)c1	i	i	7*	-10.2	i	77.0*	0.436	92.3%*	95.0%*
Cc1cc(NC(=S)Nc2ccccc2)ccc1Br	i	i	i	-3.7	i	x	x	x	x
O=C(NCCC(=O)N1CCCCCCC1)c1ccc(Cl)cc1	i	i	i	-15.4	i	x	x	x	x
COc1ccc(-c2nn(-c3ccccc3)cc2C(=O)NC2CCC(C)CC2)cc1 (centres undefined)	i	i	i	-16.6	i	x	x	x	x
CC(C)c1cc(C(=O)N2CCN(C(c3ccccc3)c3ccccc3)CC2)no1	-7.9*	i	7*	-6.7	i	108.0*	0.406	103.0%*	110.5%*	KCNQ1 ephys val=i
C=CCS/C(=N\n1cnc2ccccc2c1=O)N1CCCCC1	i	i	i	-3.1	i	x	x	x	x
O=S(=O)(CCNC1CC1)NC1CCCCC1	x	i	x	x	x	x	x	x	x
Cc1ccc(NC(=O)CSc2ncnc3ccccc23)cc1S(=O)(=O)N1CCCCCC1	i	i	6*	-12.5	i	117.5*	0.396	126.7%*	106.5%*	KCNQ1 ephys val=i
CCOC(=O)/C(=C/c1ccc(OC(=O)c2ccncc2)cc1)C(C)=O	i	i	i	-13.7	i	x	x	x	x
COc1ccc(S(=O)(=O)N2CCN(c3ncccn3)CC2)cc1OC	i	i	i	-6.2	i	x	x	x	x
COc1ccc(C)cc1NC(=O)CSc1nc2ccccc2nc1N1CC(C)OC(C)C1 (centres undefined)	i	i	7*	-8.8	i	105.0*	0.436	95.0%*	121.0%*	KCNQ1 ephys val=i
Cc1nnc2ccc(Oc3ccc(-c4ccccc4)cc3)nn12	i	i	9*	-17.3	i	67.0*	0.468	i	i
FC(F)(F)c1cccc(NC(=S)Nc2ccc(Cl)cc2Cl)c1	i	i	i	-11.9	i	x	x	x	x
CC(C)Cc1cc(C(=O)N2CCN(C(c3ccccc3)c3ccccc3)CC2)no1	i	i	7*	-8.7	i	136.0*	0.444	109.3%*	176.5%*	KCNQ1 ephys val=i
CC(=O)C1CCC2C3CCC4CC(=O)CCC4(C)C3C(C)(O)CC12C (centres undefined)	x	i	x	x	x	x	x	x	x
COc1ccccc1NC(=S)NCCSc1ccc(Cl)cc1	i	i	i	-6.0	i	x	x	x	x
Cc1ccc(C(=O)COC(=O)CCNS(=O)(=O)c2ccccc2F)cc1	x	i	x	x	x	x	x	x	x
Cc1ccc(Cl)cc1N1CCN(C(=O)CNC(=O)c2ccc(Br)o2)CC1	x	i	x	x	x	x	x	x	x
Nc1cccc(P(=O)(c2ccccc2)c2ccccc2)c1	i	i	i	-1.7	i	x	x	x	x
O=C(CS(=O)(=O)c1ccccc1)Nc1ccccc1Br	x	i	x	x	x	x	x	x	x
Cc1nn(-c2ccccc2)c2c1C(c1ccc(F)cc1F)C(C#N)=C(N)O2 (centres undefined)	i	i	7*	-5.6	i	45.0*	0.506	i	52.5%*
Cc1cccc(NC(=O)CN(C)C(C)C(=O)Nc2ccc(S(=O)(=O)N3CCCC3)cc2)c1C (centres undefined)	x	i	x	x	x	x	x	x	x
SMILES	KCNK9 inh	KCNK3 block	KCNQ1 inh	hERG rescue	KCNQ1 act	KCNQ1 inh valid	CHO KCNQ1 ctr	KCNQ2 inh	KCNQ1-KCNE1 inh	others
CC[n+]1c(/C=C2\Sc3ccccc3N2C)ccc2cccc(C)c21	i	i	22*	-66.6	i	+	0.05*	i	i
CCC1Sc2ccc(S(=O)(=O)Nc3ccc(OC)c(OC)c3)cc2NC1=O (centres undefined)	i	i	7*	-10.0	i	80.0*	0.479	69.0%*	i
CN1CCN(C2CCCCC2NS(=O)(=O)c2ccccc2)CC1 (centres undefined)	i	i	i	-7.7	i	x	x	x	x
O=S(=O)(Nc1c(O)ccc2ccccc12)c1ccccc1	i	i	11*	-10.6	i	55.5*	0.534	i	89.5%*
COc1cccc(N2CCc3c(C)nc4ccc(Cl)cc4c32)c1	i	i	6*	-22.2	i	101.5*	0.383	98.3%*	77.0%*	KCNQ1 ephys val=+
Fc1ccc2[nH]c3c(NCc4ccccc4)ncnc3c2c1	i	i	7*	-23.5	i	149.5*	0.404	73.0%*	75.5%*	KCNQ1 ephys val=i
Cc1cccc(OCC(=O)Oc2ccc(Cl)cc2)c1	i	i	i	-4.6	i	x	x	x	x
CCOC(=O)c1cc(-c2ccccc2)sc1NC(=O)CC(C)C	i	i	6*	-8.3	i	100.0*	0.349*	127.0%*	116.0%*
O=C(CCCn1c(=O)oc2ccccc21)N1CCN(c2ccc(F)cc2)CC1	i	i	i	-11.5	i	x	x	x	x
O=C(Nc1ccncc1)Nc1cccc(F)c1	i	i	8*	-16.6	i	48.5*	0.545	i	42.0%*
COc1cnc(-c2ccccn2)nc1N(C)c1ccccc1	i	i	i	-6.2	i	x	x	x	x
COc1ccccc1/C=C/C(=O)OCC(=O)NCc1ccc2c(c1)OCO2	x	i	x	x	x	x	x	x	x
COc1ccc(-c2csc(NC(=O)CSc3nc(SC)ns3)n2)cc1	i	i	9*	-18.6	i	114.0*	0.427	65.7%*	116.5%*	KCNQ1 ephys val=i
O=C(CSc1nnc(CNC(=O)c2ccccc2)o1)NCC1CCCO1 (centres undefined)	i	i	i	-7.5	i	x	x	x	x
